In PMC5565762 (International Journal for Parasitology: Drugs and Drug …, 2017):

Columns and labels:
Bloodstream T. b. brucei [1] = assay: Inhibition of glucose uptake; assay type: cell-based, Trypanosoma brucei brucei; conditions: 30 min
Bloodstream T. b. brucei [2] = assay: Glucose consumption; assay type: cell-based, Trypanosoma brucei brucei; conditions: compound at its EC50, 4 h
Method in brief: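 Bloodstream T. b. brucei were seeded at 5.3–5.8 × 10^6 parasites/mL in HMI-9 with 10% FBS (37 °C, 5% CO2). They were exposed for 4 h to test compound at a fixed concentration, or to suramin 78 nM, ebselen 5 μM, tri-thiazol 0.31 μM or 1% DMSO vehicle. Viable cells were counted in a Neubauer chamber, cells were spun down at 2000 g for 10 min, and supernatant glucose was measured on an analyzer. Consumption is given as g/L per million cells per hour; triplicates, SD.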

[3] = tested on: Bloodstream T. b. brucei (strain 427) cell line 449; assay: Viability assay of bloodstream trypanosomes; assay type: cell-based; conditions: Trypanosoma brucei, 24 h
Method in brief: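 Bloodstream parasites at 5 × 10^5 cells/mL in HMI-9 with 10% FBS received test compound (5 μM final; nifurtimox 15 μM) or 1% DMSO, in triplicate, for 24 h at 37 °C and 5% CO2. Cells were diluted into PBS with 1% glucose, stained with propidium iodide (2 μg/mL) and counted by flow cytometry. Viability is the % of the DMSO-control cell count. EC50 came from 7-point curves (triplicates) fitted to a sigmoidal Hill equation; SD.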

[4] = tested on: murine macrophages (cell line J774); assay: Viability assay of murine macrophages; assay type: cell-based; conditions: murine macrophages vs T. b. brucei
Method in brief: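 J774 murine macrophages were grown in DMEM with 10% FBS, penicillin and streptomycin at 37 °C in 5% CO2. Cells were exposed to 7 concentrations of test compound, each in triplicate, for 24 h, and viability was measured with WST-1 reagent as % of DMSO-treated control. EC50 was derived by fitting a sigmoidal Hill equation; SD.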

[5] = tested on: redox biosensor hGrx-roGFP2 in bloodstream T. b. brucei; assay: Intracellular redox changes in T. brucei redox reporter cell line; assay type: cell-based, Trypanosoma brucei brucei; conditions: for oxidation of the biosensor: 4 h, 0.54 μM 13, 1.49 μM 15, 78 nM suramin, 25 μM menadione
Method in brief: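 The strain 427 line 449 bloodstream reporter line expresses hGrx-roGFP2, induced with 1 μg/mL oxytetracycline for 24 h. Parasites at 2 × 10^6/mL were treated for 4 h at 37 °C with test compound, 25 μM menadione, 78 nM suramin or 1% DMSO. A parallel sample then received 1 mM DTT for 15 min. Cells were stained with PI (2 μg/mL) and GFP (530/40 nm) was read on PI-negative cells by flow cytometry. Values are % biosensor reduction versus DMSO without DTT; triplicates, SD.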

## O=C(CCc1ccc(O)cc1)c1c(O)cc(O)cc1O [phloretin]
Bloodstream T. b. brucei [1]; 500 μM
  reduction of glucose uptake: 63%

## O=c1c2ccccc2[se]n1-c1ccccc1 [ebselen]
Bloodstream T. b. brucei [2]
  reduction of glucose consumption vs vehicle: 44%
Bloodstream T. b. brucei [2]; not statistically significant
  anti-proliferative activity with respect to the DMSO control: some anti-proliferative activity

## CC1CS(=O)(=O)CCN1/N=C/c1ccc([N+](=O)[O-])o1 (centres unmarked) [NFX, nifurtimox]
[3]; read-out: EC50 against T. b. brucei
  EC50: ~10 µM
[3]; read-out: Parasite survival
  viability at 15 µM: 28.2 ± 5.5%
[4]
  selectivity index (SI): ~10
Bloodstream T. b. brucei [1]; 5X EC50 (13 2.7 μM, 15 7.45 μM, nifurtimox 50 μM)
  glucose uptake compared to vehicle treated cells: A similar outcome

## CC1=CC(=O)c2ccccc2C1=O [menadione]
[5]
  oxidation of the biosensor: 60%
[5]; after 4 h treatment, 15 min with 1 mM DTT
  reversal of biosensor oxidation by DTT: fully reversible

## Cc1ccc(C(=O)Nc2ccc(S(=O)(=O)O)c3cc(S(=O)(=O)O)cc(S(=O)(=O)O)c23)cc1NC(=O)c1cccc(NC(=O)Nc2cccc(C(=O)Nc3cc(C(=O)Nc4ccc(S(=O)(=O)O)c5cc(S(=O)(=O)O)cc(S(=O)(=O)O)c45)ccc3C)c2)c1 [suramin]
Bloodstream T. b. brucei [2]; vs DMSO
  capacity to metabolize glucose compared to the control condition: < 30%
[5]
  oxidation of the biosensor: did not induce redox changes
